Measured values taken from PMC7965737 (Bioconjugate chemistry, 2019).
Where a name gives a salt, the structure may show the parent alone.

Columns and labels:
MDA-MB-468 = assay: MTT cytotoxicity assay, MDA-MB-468; assay type: cell-based, Human; conditions: MDA-MB-468 breast cancer cell line, serum-free media, 48 h
Outline: (§1)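 Cells were seeded at 5×10^3 per well in complete medium. The next day the medium was replaced with serum-free medium containing test compound (0–100 μM) or free doxorubicin (positive control), with untreated cells in serum-free medium as negative control, for 48 h at 37 °C, 5% CO2. MTT (5 mg/mL solution) was then added for 2 h. Formazan was dissolved in 4 mM HCl/0.1% NP40/2-propanol (1:1:1) and read at 570 nm. Viability was taken relative to untreated cells, in triplicate, with the experiment repeated once. IC50 came from a nonlinear fit of normalized data against log concentration.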

MCF-10A = assay: MTT cytotoxicity assay, MCF-10A; assay type: cell-based, Human; conditions: non-cancerous cell line MCF-10A, serum-free media, 48 h
Outline: as §1

`COc1cccc2c1C(=O)c1c(O)c3c(c(O)c1C2=O)C[C@@](O)(C(=O)CO)C[C@@H]3O[C@H]1C[C@H](N)[C@H](O)[C@H](C)O1` [Dox, Doxorubicin hydrochloride] gave an IC50 (MDA-MB-468) of 350 nM and an IC50 (MCF-10A) of 240 nM.
